# From article PMC3243785 (Chemical research in toxicology, 2011)
# Read-outs that look alike come from different tables or passages of the source.
# Experiments:
# [1] = system: hepatic microsomes from PB-, DEX- or VEH-treated rats (P450 enzymes); assay type: in vitro ADME, rat; details: for Metabolite identified by GC/MS (major/minor): large scale experiment; for Metabolite formation, Percent of ΣOH-PCB: 37°C; for Percent of PCB 136 metabolized to the metabolite: microsomes from PB-, DEX- or VEH-treated rats; for Percent of PCB 136 metabolized to the metabolite / Percent of PCB 136 converted to the metabolite: 50 μM PCB 136; for Formation of metabolite relative to microsomes from VEH-treated rats: 2 min incubation
# rat recombinant P450 2B1 = details: cited from earlier work
# [2] = system: Ryanodine receptors (RyRs); details: cited from earlier work
# [3] = system: hepatic microsomes from PB-, DEX- or VEH-treated rats (P450 enzymes); assay: Enantioselective gas chromatography; assay type: in vitro ADME, rat; details: for Enantiomeric fraction (EF), range over time course: 50 μM PCB 136
# P450 3A = assay: BQ activity of hepatic microsomes from inducer-treated rats; assay type: biochemical, rat; details: intraperitoneal inducer treatment of male Sprague-Dawley rats, relative to VEH
# P450 2B enzymes = assay: BROD activity of hepatic microsomes from inducer-treated rats; assay type: biochemical, rat; details: intraperitoneal inducer treatment of male Sprague-Dawley rats, relative to VEH
# [4] = Aqueous solubility of PCB 136 in incubation buffer by light scattering; assay type: physicochemical; details: phosphate buffer (incubation buffer), pH 7.4
# How it was run: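 Test compound dissolved in DMSO was added to 0.1 M phosphate buffer containing 3 mM MgCl2. Light scattering was read at 37 °C in a Peltier-controlled luminescence spectrophotometer, with excitation and emission both at 400 nm and 5 nm slits. Integration time was 5 s, with 5 min pre-recording followed by 5 min recording.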
# [5] = microsomes from PB-treated rats
# [6] = microsomes from DEX-treated rats, 5 μM PCB 136, 5 min
# [7] = microsomes from PB-treated rats, 5 μM PCB 136, 5 min
# [8] = microsomes from VEH-treated rats, 5 μM PCB 136, 5 min
# [9] = microsomes from PB-treated rats, 50 μM PCB 136, 5 min
# [10] = all incubations with 5 μM PCB 136
# [11] = all three microsomal preparations
# [12] = microsomes from DEX-treated rats
smiles,measurement,setting,value
"Oc1c(O)c(Cl)c(-c2c(Cl)ccc(Cl)c2Cl)c(Cl)c1Cl [4,5-diOH-PCB 136, 2,2',3,3',6,6'-hexachlorobiphenyl-4,5-diol]",Metabolite identified by GC/MS (major/minor),[1]; [5],minor metabolites
same,"Metabolite formation, Percent of ΣOH-PCB",[1]; [6],3%
same,Percent of PCB 136 metabolized to the metabolite,[1],< 0.1%
same,"Metabolite formation, Percent of ΣOH-PCB",[1]; [7],22%
same,"Metabolite formation, Percent of ΣOH-PCB",[1]; [8],2%
same,"Metabolite formation, Percent of ΣOH-PCB","[1]; microsomes from VEH-treated rats, 50 μM PCB 136, 5 min",1%
"Oc1cc(Cl)c(-c2c(Cl)ccc(Cl)c2Cl)c(Cl)c1Cl [4-OH-PCB 136, 2,2',3,3',6,6'-hexachlorobiphenyl-4-ol]",Formation of metabolite by rat recombinant P450 2B1,rat recombinant P450 2B1,no detectable quantities
same,Concentration needed to double basal RyR activity (EC2x),[2],1.60 µM
same,Metabolite identified by GC/MS (major/minor),[1]; [5],minor metabolites
same,"Metabolite formation, Percent of ΣOH-PCB",[1]; [6],3%
same,"Metabolite formation, Percent of ΣOH-PCB","[1]; microsomes from DEX-treated rats, 50 μM PCB 136, 5 min",2%
same,Percent of PCB 136 metabolized to the metabolite,[1],0.1%
same,"Metabolite formation, Percent of ΣOH-PCB",[1]; [9],1%
same,"Metabolite formation, Percent of ΣOH-PCB",[1]; [8],15%
same,Enantiomeric fraction (EF),"[3]; DEX-microsomes, 5 μM PCB 136, 30 min",0.22
same,Enantiomeric fraction (EF),"[3]; DEX-microsomes, 50 μM PCB 136, 1 min",0.39
same,Enantiomeric fraction (EF),"[3]; DEX-microsomes, 50 μM PCB 136, 10 min",0.33
same,Enantiomeric fraction (EF),"[3]; PB-microsomes, 50 μM PCB 136, 1 min",0.43
same,"Enantiomeric fraction (EF), direction of enrichment",[3]; [10],< 0.5
same,"Enantiomeric fraction (EF), direction of enrichment",[3]; [11],< 0.5
"Oc1cc(Cl)c(Cl)c(-c2c(Cl)ccc(Cl)c2Cl)c1Cl [5-OH-PCB 136, 2,2',3,3',6,6'-hexachlorobiphenyl-5-ol]",Metabolite identified by GC/MS (major/minor),[1]; [5],major metabolite
same,"Metabolite formation, Percent of ΣOH-PCB",[1]; [6],94%
same,Percent of PCB 136 converted to the metabolite,[1]; [12],~2%
same,Formation of metabolite relative to microsomes from VEH-treated rats,[1]; [12],8 times
same,"Metabolite formation, Percent of ΣOH-PCB",[1]; [7],78%
same,Percent of PCB 136 converted to the metabolite,[1]; [5],approximately 22%
same,"Metabolite formation, Percent of ΣOH-PCB",[1]; [9],99%
same,Formation of metabolite relative to microsomes from VEH-treated rats,[1]; [5],84 times
same,"Metabolite formation, Percent of ΣOH-PCB",[1]; [8],83%
same,Percent of PCB 136 converted to the metabolite,[1]; microsomes from VEH-treated rats,~0.4%
same,"Enantiomeric fraction (EF), range over time course",[3]; PB-microsomes,0.70-0.72
same,"Enantiomeric fraction (EF), range over time course",[3]; VEH-microsomes,0.62-0.75
same,Enantiomeric fraction (EF),"[3]; VEH-microsomes, 50 μM PCB 136, 1 min",0.62
same,"Enantiomeric fraction (EF), direction of enrichment",[3]; [10],> 0.5
same,"Enantiomeric fraction (EF), direction of enrichment",[3]; [11],> 0.5
Clc1ccc(Cl)c(-c2c(Cl)ccc(Cl)c2Cl)c1Cl [(-)-PCB 136],Activity towards RyRs,[2]; enantiospecific,displays activity
"C[C@@H]1C[C@H]2[C@@H]3CCC4=CC(=O)C=C[C@]4(C)[C@@]3(F)[C@@H](O)C[C@]2(C)[C@@]1(O)C(=O)CO [DEX, dexamethasone]",Increase in BQ activity in hepatic microsomes of treated rats,P450 3A,84 fold
same,Increase in BROD activity in hepatic microsomes of treated rats,P450 2B enzymes,7 fold
"CCC1(c2ccccc2)C(=O)NC(=O)NC1=O [PB, phenobarbital]",Increase in BROD activity in hepatic microsomes of treated rats,P450 2B enzymes,94 fold
"Clc1ccc(Cl)c(-c2c(Cl)ccc(Cl)c2Cl)c1Cl [PCB 136, 2,2',3,3',6,6'-hexachlorobiphenyl]",solubility,[4],~0.25 µM
same,Enantiomeric fraction (EF),"[3]; PB-microsomes, 5 μM PCB 136, 5 min incubation",0.35
same,Enantiomeric fraction (EF),"[3]; VEH-microsomes, 5 μM PCB 136, 5 min incubation",0.49
